{"source": "paper PMC6398930", "about": "(Bioorganic & medicinal chemistry letters, 2019)", "key": {"[1]": {"molecular_target": "T1, GIRK1/2 (Homo sapiens, UniProt P48051+P48549)", "T1 sequence (P48549 1-501)": "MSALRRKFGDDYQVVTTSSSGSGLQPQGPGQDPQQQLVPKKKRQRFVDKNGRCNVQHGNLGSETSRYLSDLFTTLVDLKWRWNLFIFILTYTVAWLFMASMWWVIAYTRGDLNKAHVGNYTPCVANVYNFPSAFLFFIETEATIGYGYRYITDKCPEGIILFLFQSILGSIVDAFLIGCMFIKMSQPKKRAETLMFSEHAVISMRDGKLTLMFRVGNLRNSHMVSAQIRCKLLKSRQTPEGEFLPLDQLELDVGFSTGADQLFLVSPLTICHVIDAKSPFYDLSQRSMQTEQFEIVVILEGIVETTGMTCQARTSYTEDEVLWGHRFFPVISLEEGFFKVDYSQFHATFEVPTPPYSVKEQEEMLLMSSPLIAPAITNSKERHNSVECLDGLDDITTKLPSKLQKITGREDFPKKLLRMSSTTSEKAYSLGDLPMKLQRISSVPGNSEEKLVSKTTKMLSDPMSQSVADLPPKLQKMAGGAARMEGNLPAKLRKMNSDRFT", "T1 sequence (P48051 1-423)": "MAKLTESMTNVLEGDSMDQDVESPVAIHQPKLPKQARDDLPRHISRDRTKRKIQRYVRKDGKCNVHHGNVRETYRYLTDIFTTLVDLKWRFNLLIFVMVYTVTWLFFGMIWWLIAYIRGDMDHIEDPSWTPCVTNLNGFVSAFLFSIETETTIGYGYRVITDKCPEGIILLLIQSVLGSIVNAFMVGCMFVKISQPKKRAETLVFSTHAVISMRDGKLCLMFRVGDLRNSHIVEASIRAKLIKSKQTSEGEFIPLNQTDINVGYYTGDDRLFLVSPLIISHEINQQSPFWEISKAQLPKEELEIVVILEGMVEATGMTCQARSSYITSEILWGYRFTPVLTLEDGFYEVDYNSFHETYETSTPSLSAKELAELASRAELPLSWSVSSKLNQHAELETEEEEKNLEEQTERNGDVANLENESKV", "experiment": "Thallium flux assay, GIRK1/2 expressing HEK293 cells", "type": "cell-based", "settings": "for Loss of GIRK1/2 potency/activity relative to 15a: compared with parent amide/phenyl compound 15a; for Selectivity GIRK1/2 vs GIRK1/4 (in words): thallium flux"}, "[2]": {"experiment": "Intrinsic and predicted hepatic clearance in mouse liver microsomes", "type": "in vitro ADME", "settings": "for CLint scaled / Predicted hepatic clearance mCLHEP: mouse, liver microsomes", "procedure,_shortened": "(§1)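 Part of an outsourced Tier 1 in vitro DMPK panel. Intrinsic clearance was measured in liver microsomes from the species named in each line and scaled. Predicted hepatic clearance was derived from the same microsomal experiments.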"}, "[3]": {"experiment": "Intrinsic and predicted hepatic clearance in human liver microsomes", "type": "in vitro ADME", "procedure,_shortened": "as §1"}, "[4]": {"experiment": "Plasma unbound fraction, mouse plasma", "type": "in vitro ADME"}, "[5]": {"experiment": "Stability in Human Liver S9 fractions", "type": "in vitro ADME"}}, "data": [{"compound": "Cc1cc(NC(=O)Cn2nnc(-c3cccnc3)n2)n(C2CCCCC2)n1", "note": "[16a]", "values": [{"measurement": "Loss of GIRK1/2 potency/activity relative to 15a", "setting": "[1]", "result": "> 20", "unit": "fold"}]}, {"compound": "Cc1cc(NC(=O)Cn2nncc2-c2ccccc2)n(C2CCCCC2)n1", "note": "[17b]", "values": [{"measurement": "CLint scaled", "setting": "[2]", "result": 3490, "unit": "mL/min/kg"}, {"measurement": "CLint scaled", "setting": "[3]; human, liver microsomes", "result": 209, "unit": "mL/min/kg"}]}, {"compound": "Cc1cc(NC(=O)Cn2nnc(-c3ccccc3)n2)n(C2CCC(F)(F)CC2)n1", "note": "[15d]", "values": [{"measurement": "CLint scaled", "setting": "[2]", "result": 723, "unit": "mL/min/kg"}, {"measurement": "CLint scaled", "setting": "[3]; human, liver microsomes", "result": 77.3, "unit": "mL/min/kg"}]}, {"compound": "Cc1cc(NC(=O)Cn2cc(-c3ccccc3)nn2)n(C2CCCCC2)n1", "note": "[17a]", "values": [{"measurement": "CLint scaled", "setting": "[2]", "result": 596, "unit": "mL/min/kg"}, {"measurement": "CLint scaled", "setting": "[3]; human, liver microsomes", "result": 54.6, "unit": "mL/min/kg"}]}, {"compound": "Cc1cc(NC(=O)Nc2ccc(F)c(F)c2)n(Cc2ccccc2)n1", "note": "[compound 1, reference compound]", "values": [{"measurement": "Selectivity GIRK1/2 vs GIRK1/4 (in words)", "setting": "[1]", "result": "activate GIRK1/2 preferentially over GIRK1/4"}]}, {"compound": "Cc1cc(NC(=O)Cn2nnc(-c3cccc(F)c3)n2)n(C2CCCCC2)n1", "note": "[16g]", "values": [{"measurement": "CLint scaled", "setting": "[2]", "result": 2710, "unit": "mL/min/kg"}, {"measurement": "Selectivity GIRK1/2 vs GIRK1/4 (in words)", "setting": "[1]", "result": "more selective for GIRK1/2 vs. GIRK1/4"}, {"measurement": "CLint scaled", "setting": "[3]; human, liver microsomes", "result": 162, "unit": "mL/min/kg"}]}, {"compound": "Cc1cc(NC(=S)Cn2nnc(-c3ccccc3)n2)n(C2CCCCC2)n1", "note": "[15b]", "values": [{"measurement": "Recovery in mouse plasma (in words)", "setting": "[4]", "result": "poor recovery"}, {"measurement": "CLint scaled", "setting": "[2]", "result": "> 5930", "unit": "mL/min/kg"}, {"measurement": "Predicted hepatic clearance mCLHEP", "setting": "[2]", "result": ">88.7", "unit": "mL/min/kg"}, {"measurement": "Loss of GIRK1/2 potency/activity relative to 15a", "setting": "[1]", "result": "~7", "unit": "fold"}, {"measurement": "CLint scaled", "setting": "[3]; human, liver microsomes", "result": 346, "unit": "mL/min/kg"}]}, {"compound": "Cc1cc(NC(=O)Cn2ccc(-c3ccccc3)n2)n(C2CCCCC2)n1", "note": "[17e]", "values": [{"measurement": "GIRK1/2 potency, fold less potent than 17f", "setting": "[1]; 17e vs 17f", "result": "~ 8 fold"}]}, {"compound": "Cc1cc(NC(=O)Cn2nnc(-c3ccccc3)n2)n(C2CCCCC2)n1", "note": "[15a]", "values": [{"measurement": "CLint scaled", "setting": "[2]", "result": 2920, "unit": "mL/min/kg"}, {"measurement": "CLint scaled", "setting": "[3]; human, liver microsomes", "result": 186, "unit": "mL/min/kg"}]}, {"compound": "Cc1cc(NC(=O)Cn2nnc(-c3ccccn3)n2)n(C2CCCCC2)n1", "note": "[16b]", "values": [{"measurement": "Loss of GIRK1/2 potency/activity relative to 15a", "setting": "[1]", "result": "> 20", "unit": "fold"}]}, {"compound": "Cc1cc(NC(=O)Cn2nnc(-c3ccccc3)n2)n(CC2CCCCC2)n1", "note": "[15q]", "values": [{"measurement": "CLint scaled", "setting": "[2]", "result": "> 5930", "unit": "mL/min/kg"}, {"measurement": "Selectivity GIRK1/2 vs GIRK1/4 (in words)", "setting": "[1]", "result": "lost selectivity between GIRK1/2 and GIRK1/4"}, {"measurement": "CLint scaled", "setting": "[3]; human, liver microsomes", "result": 753, "unit": "mL/min/kg"}]}, {"compound": "Cc1cc(NC(=O)Cn2nnc(-c3ccccc3)n2)n(C2CCS(=O)(=O)C2)n1", "note": "(stereo not shown) [15k]", "values": [{"measurement": "Stability in human S9 fractions (in words)", "setting": "[5]", "result": "stable"}, {"measurement": "CLHEP in Human Liver S9 fractions", "setting": "[5]; human liver S9", "result": "<1.0", "unit": "mL/min/kg"}, {"measurement": "CLint scaled", "setting": "[5]; human, liver S9 fractions", "result": 2.6, "unit": "mL/min/kg"}, {"measurement": "Stability in mouse liver microsomes (in words)", "setting": "[2]", "result": "stable"}, {"measurement": "CLint scaled", "setting": "[2]", "result": "< 49.5", "unit": "mL/min/kg"}, {"measurement": "Predicted hepatic clearance mCLHEP", "setting": "[2]", "result": "<31.9", "unit": "mL/min/kg"}, {"measurement": "Stability in human liver microsomes (in words)", "setting": "[3]", "result": "stable"}, {"measurement": "CLint scaled", "setting": "[3]; human, liver microsomes", "result": "< 23.1", "unit": "mL/min/kg"}, {"measurement": "Predicted hepatic clearance hCLHEP", "setting": "[3]; human, liver microsomes", "result": "<10.7", "unit": "mL/min/kg"}]}, {"compound": "Cc1cc(NC(=O)Cn2nnc(-c3ccc(Cl)c(Cl)c3)n2)n(C2CCCCC2)n1", "note": "[16d]", "values": [{"measurement": "CLint scaled", "setting": "[2]", "result": 489, "unit": "mL/min/kg"}, {"measurement": "CLint scaled", "setting": "[3]; human, liver microsomes", "result": 99.9, "unit": "mL/min/kg"}]}]}
